Results on eleven compounds are retold here after ChEMBL document CHEMBL1124637, “Synthesis and antiviral activity of several 2,5'-anhydro analogues of 3'-azido-3'-deoxythymidine, 3'-azido-2',3'-dideoxyuridine, 3'-azido-2',3'-dideoxy-5-halouridines, and 3'-deoxythymidine against human immunodeficiency virus and Rauscher-murine leukemia virus” (J Med Chem, 1989).

Data set [1] is described as follows: Metabolic stability (Half life) at pH-7.4 was evaluated. In kind it is ADME. The gist of the method:
(§1)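 Compound at 2 mg/mL held at 37 °C in phosphate-buffered saline, pH 7.4, with no enzymes present. At various times, aliquots were analysed by reverse-phase C-18 HPLC with a linear 0–30% CH3CN gradient into 0.01 M ammonium acetate (pH 5.5) over 30 min, monitored by UV at 254 nm. Intact anhydro compound, generated parent nucleoside and pyrimidine base were measured, and the half-life was derived.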

The test system of data set [2] is CCRF-CEM. The data set can be described thus: Concentration of compound required to inhibit 50% of host cell replication of human immunodeficiency virus in CEM-F cells. In kind it is functional.
Data set [3] is described as follows: Ratio of TICD50 to that of IC50 of human immunodeficiency virus (HIV-1). More on the design: reference not given here. Format: functional.
Data set [4] in a line: Metabolic stability (Half life)of the compound at pH-2.0 was evaluated. In kind it is ADME. Conditions: read-out: T1/2 h/. Summed up:
(§2)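 Chemical (non-enzymatic) stability. Each compound at 2 mg/mL was incubated in 0.01 N HCl (pH 2.0) at 37 °C. Aliquots taken at various times were run on reverse-phase C-18 HPLC with a linear 0–30% CH3CN gradient into 0.01 M ammonium acetate (pH 5.5) over 30 min, with UV detection at 254 nm. Remaining anhydro compound, released parent nucleoside and pyrimidine base were quantified, and the half-life was derived.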

For data set [5], the system named is CCRF-CEM. The data set can be described thus: Concentration of compound required to inhibit 50% of viral replication of human immunodeficiency virus in CEM-F cells. Format: functional, cell-based.
Data set [6] in a line: Metabolic stability (Half life)of the compound at pH-7.4 was evaluated. Format: ADME. Summed up: as §1
Data set [7] in a line: Metabolic stability (Half life) at pH-2.0 was evaluated. In kind it is ADME. Summed up: as §2
Data set [8] can be described thus: Ratio of TICD50 to that of IC50 of Rauscher-Murine leukemia virus (R-MuLv). In kind it is functional. The arrangement: reference not given here.
In data set [9] the test system is Rauscher murine leukemia virus. The experiment in a line: Concentration of compound required to inhibit 50% of viral replication of Rauscher-Murine leukemia virus. In kind it is functional, organism-based.
Data set [10] relates to Rauscher murine leukemia virus. The data set can be described thus: Concentration of compound required to inhibit 50% of host cell replication of Rauscher-Murine leukemia virus. Format: functional.
The subject of data set [11] is Rauscher murine leukemia virus. The data set can be described thus: Cytotoxic concentration of compound required to inhibit 50% of host cell replication of Rauscher-Murine leukemia virus. Format: functional.

Turning to `[N-]=[N+]=N[C@H]1C[C@H]2O[C@@H]1COC1NC(=O)C=CN12` (stereo partly specified), the half-life amounted to 120 h in data set [1] and 0.188 h in data set [4]. In addition, the “CC50 (50% host cell growth inhibition)” value in [2] was more than 100 µM. Further, in data set [3], the Ratio is given as 20. The midpoint of inhibition in data set [5], the IC50, lay at 4.95 µM.

For the compound `CC1=CN([C@H]2C[C@H](N=[N+]=[N-])[C@@H](CO)O2)C(N)NC1=O` (stereo partly specified), the “CC50 (50% host cell growth inhibition)” value in data set [2] came out at 470 µM. The values for the half-life in data set [6] and in data set [7] were more than 168 h and 2.33 h, respectively. The Ratio was determined as 3 in [8] and 39 in [3]. The IC50 in data set [9] was 114 µM; in [5] it was 12 µM. Further, the TCID50 in data set [10] is more than 376 µM.

For `Cc1cn([C@H]2CC[C@@H](CO)O2)c(=O)[nH]c1=O`, the figures for the Ratio in data set [8] and in data set [3] were 1 and 631, respectively. In addition, the IC50 in data set [9] is more than 442 µM; in data set [5] it was 0.38 µM. The same compound gave a TCID50 in data set [10] of more than 442 µM.

Turning to `[N-]=[N+]=N[C@H]1C[C@H]2O[C@@H]1COC1NC(=O)C(Br)=CN12` (stereo partly specified), the figures for the half-life in [1] and in data set [7] were 60.5 h and 0.238 h, respectively. Also, in data set [2], the “CC50 (50% host cell growth inhibition)” value was 168 µM. The Ratio is listed as 20 in data set [8] and 6 in data set [3]. Moreover, the IC50 stood at 16.1 µM in [9] and 28 µM in [5]. For the same compound, the TCID50 in data set [10] is more than 319 µM.

For the compound `CC1=CN2C(NC1=O)OC[C@H]1O[C@@H]2C[C@@H]1N=[N+]=[N-]` (stereo partly specified), the values for the half-life in [1] and in [7] (read-out: T1/2 h/) were more than 75 h and 0.492 h, respectively. In addition, in data set [2], the “CC50 (50% host cell growth inhibition)” value was more than 100 µM. For the same compound, the Ratio in data set [8] was 1481; in data set [3], 179. For the same compound, the figures for the IC50 in data set [9] and in data set [5] were 0.27 µM and 0.56 µM, respectively. Moreover, in data set [10], the TCID50 is more than 400 µM.

For the compound `CC1=CN2C(NC1=O)OC[C@@H]1CC[C@H]2O1` (stereo partly specified), in data set [2], the “CC50 (50% host cell growth inhibition)” value came to 346 µM. The half-life is 84.3 h in data set [6] and 0.00381 h in data set [7]. The values for the Ratio in [8] and in data set [3] were 1 and 7, respectively. Besides, the IC50 was more than 480 µM in data set [9] and 48 µM in data set [5]. In data set [11], this compound showed a TCID50 of more than 480 µM.

In the case of `[N-]=[N+]=N[C@H]1C[C@H](n2cc(Br)c(=O)[nH]c2=O)O[C@@H]1CO`, the “CC50 (50% host cell growth inhibition)” value in [2] was found to be 127 µM. The results for the Ratio in [8] and in [3] were 1309 and 15, respectively. Moreover, the IC50 in data set [9] turned out to be 0.23 µM; in [5], 8.73 µM. The compound also came in with a TCID50 in data set [10] of more than 301 µM.

In the case of `[N-]=[N+]=N[C@H]1C[C@H](n2cc(I)c(=O)[nH]c2=O)O[C@@H]1CO`, in data set [2], the “CC50 (50% host cell growth inhibition)” value was 153 µM. In addition, the Ratio in [8] is given as 1257; in [3] it was 12. The IC50 worked out at 0.21 µM in data set [9] and 12.6 µM in [5]. In data set [10], this compound yielded a TCID50 of more than 264 µM.

On to `[N-]=[N+]=N[C@H]1C[C@H]2O[C@@H]1COC1NC(=O)C(I)=CN12` (stereo partly specified), for which the “CC50 (50% host cell growth inhibition)” value in [2] is 194 µM. The figures for the Ratio in data set [8] and in data set [3] were 16 and 7, respectively. In addition, the IC50 came out at 17.7 µM in data set [9] and 27.1 µM in [5]. In data set [10], this compound returned a TCID50 of more than 277 µM.

Consider `[N-]=[N+]=N[C@H]1C[C@H](n2ccc(=O)[nH]c2=O)O[C@@H]1CO` [NAVURIDINE], for which the results for the TCID50 in data set [2] and in data set [10] were 166 µM and more than 395 µM, respectively. For the same compound, the Ratio in data set [8] is 3; in [3] it was 60. The half-maximal inhibitory concentration (IC50) in data set [9] worked out at 138 µM; in [5], 2.76 µM.

`Cc1cn([C@H]2C[C@H](N=[N+]=[N-])[C@@H](CO)O2)c(=O)[nH]c1=O` [ZIDOVUDINE]: the Ratio in [8] is reported as 17391; in data set [3], 290. Moreover, the half-maximal inhibitory concentration (IC50) in [9] was 0.023 µM; in [5], 0.1 µM. The TCID50 in data set [10] was more than 400 µM.

Broadly, the IC50 is the concentration at which inhibition is half-maximal.
